Measurements published in ChEMBL document CHEMBL4043276, “Design, synthesis and biological evaluation of 2-acetyl-5-O-(amino-alkyl)phenol derivatives as multifunctional agents for the treatment of Alzheimer's disease” (Bioorg Med Chem Lett, 2017).
The source made the active and inactive calls. The rule behind the calls is not given here.

Experiments:
[1] = target: T1, Amine oxidase [flavin-containing] A (Homo sapiens, UniProt P21397); assay: Inhibition of recombinant human MAO-A at 10 uM using kynuramine as substrate after 30 mins by fluorescence method relative to control; conditions: 0.5 h
T1 sequence (P21397 whole entry): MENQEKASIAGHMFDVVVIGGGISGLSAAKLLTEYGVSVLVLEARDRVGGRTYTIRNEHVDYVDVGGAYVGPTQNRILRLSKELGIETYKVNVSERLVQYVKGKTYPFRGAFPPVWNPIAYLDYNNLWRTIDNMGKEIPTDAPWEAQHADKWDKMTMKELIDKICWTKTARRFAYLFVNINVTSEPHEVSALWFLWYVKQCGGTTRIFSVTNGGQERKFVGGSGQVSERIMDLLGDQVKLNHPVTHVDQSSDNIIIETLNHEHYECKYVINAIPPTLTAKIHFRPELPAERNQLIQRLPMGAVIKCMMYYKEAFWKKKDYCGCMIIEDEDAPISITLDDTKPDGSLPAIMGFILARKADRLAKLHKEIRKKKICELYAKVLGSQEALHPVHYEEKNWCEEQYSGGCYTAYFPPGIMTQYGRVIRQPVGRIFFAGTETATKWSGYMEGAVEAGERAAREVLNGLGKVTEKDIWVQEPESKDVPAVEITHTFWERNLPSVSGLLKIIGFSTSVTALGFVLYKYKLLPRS

[2] = Selectivity index, ratio of IC50 for equine serum BuChE to IC50 for electric eel AChE
Summary of the method: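 IC50 values for E. electricus AChE and equine serum BuChE came from a modified Ellman assay, each the mean of three independent experiments run in triplicate. The selectivity index is the ratio of the two IC50 values.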

Cholinesterase = Cholinesterase (Equus caballus, UniProt P81908); format: ADME
Sequence of Cholinesterase (P81908 whole entry): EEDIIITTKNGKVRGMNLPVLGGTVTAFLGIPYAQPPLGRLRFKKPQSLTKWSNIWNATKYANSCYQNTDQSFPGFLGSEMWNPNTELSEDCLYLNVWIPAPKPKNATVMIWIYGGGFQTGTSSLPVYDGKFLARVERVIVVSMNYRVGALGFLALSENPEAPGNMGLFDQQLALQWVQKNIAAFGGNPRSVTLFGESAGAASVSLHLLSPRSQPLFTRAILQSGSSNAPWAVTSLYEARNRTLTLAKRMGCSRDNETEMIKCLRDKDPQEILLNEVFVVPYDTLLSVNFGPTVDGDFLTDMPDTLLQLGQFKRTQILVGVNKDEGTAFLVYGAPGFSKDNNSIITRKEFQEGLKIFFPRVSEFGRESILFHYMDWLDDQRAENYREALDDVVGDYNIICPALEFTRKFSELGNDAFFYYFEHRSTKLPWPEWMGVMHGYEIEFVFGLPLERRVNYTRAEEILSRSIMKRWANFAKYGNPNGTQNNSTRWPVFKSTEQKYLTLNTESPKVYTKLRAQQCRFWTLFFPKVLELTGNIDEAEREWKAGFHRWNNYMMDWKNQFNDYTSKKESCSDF

[3] = Antioxidant activity assessed as trolox equivalent of […]-induced radical scavenging activity measured every minute for 90 mins by ORAC fluorescein assay; format: functional
Summary of the method: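 Measured by the ORAC-FL fluorescein method. Values are given as μM Trolox equivalent per μM of test compound.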

[4] = target: T2, Amine oxidase [flavin-containing] B (Homo sapiens, UniProt P27338)
T2 sequence (P27338 whole entry): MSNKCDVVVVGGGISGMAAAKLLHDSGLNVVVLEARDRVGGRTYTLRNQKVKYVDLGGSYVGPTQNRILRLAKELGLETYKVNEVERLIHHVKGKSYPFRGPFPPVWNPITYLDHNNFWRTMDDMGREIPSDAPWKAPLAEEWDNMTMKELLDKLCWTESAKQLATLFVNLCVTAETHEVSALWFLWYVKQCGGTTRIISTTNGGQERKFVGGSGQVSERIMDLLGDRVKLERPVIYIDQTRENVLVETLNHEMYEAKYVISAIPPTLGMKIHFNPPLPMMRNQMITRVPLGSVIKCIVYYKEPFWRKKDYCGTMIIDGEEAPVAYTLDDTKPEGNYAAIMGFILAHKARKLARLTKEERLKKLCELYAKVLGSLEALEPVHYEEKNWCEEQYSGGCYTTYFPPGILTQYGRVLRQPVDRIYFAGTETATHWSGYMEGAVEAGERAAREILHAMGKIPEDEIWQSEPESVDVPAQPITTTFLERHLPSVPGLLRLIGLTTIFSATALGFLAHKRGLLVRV

Acetylcholinesterase = Acetylcholinesterase (Electrophorus electricus, UniProt O42275); assay: Inhibition of electric eel AChE using acetylthiocholine as substrate incubated for 15 mins by Ellman's method
Sequence of Acetylcholinesterase (O42275 whole entry): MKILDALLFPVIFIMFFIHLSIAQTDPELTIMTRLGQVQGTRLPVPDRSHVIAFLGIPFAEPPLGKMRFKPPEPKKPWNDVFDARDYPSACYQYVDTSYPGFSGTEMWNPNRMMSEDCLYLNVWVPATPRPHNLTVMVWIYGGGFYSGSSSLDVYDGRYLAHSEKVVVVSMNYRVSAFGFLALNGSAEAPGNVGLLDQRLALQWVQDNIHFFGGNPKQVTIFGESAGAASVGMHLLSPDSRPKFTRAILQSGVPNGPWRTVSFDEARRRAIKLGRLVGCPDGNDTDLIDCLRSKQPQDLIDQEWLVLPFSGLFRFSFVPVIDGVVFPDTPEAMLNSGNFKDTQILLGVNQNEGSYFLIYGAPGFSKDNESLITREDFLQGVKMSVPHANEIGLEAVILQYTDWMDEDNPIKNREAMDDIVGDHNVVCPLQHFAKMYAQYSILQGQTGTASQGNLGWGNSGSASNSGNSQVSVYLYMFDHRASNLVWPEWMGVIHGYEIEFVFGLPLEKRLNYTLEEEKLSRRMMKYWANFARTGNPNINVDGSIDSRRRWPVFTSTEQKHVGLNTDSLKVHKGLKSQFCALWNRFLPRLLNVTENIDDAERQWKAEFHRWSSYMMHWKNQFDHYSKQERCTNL

[5] = target: BuChE (butyrylcholinesterase) (Equus caballus, UniProt P81908); assay: Inhibition of equine serum BuChE at 50 uM incubated for 15 mins by Ellman's method relative to control; conditions: horse
Sequence of BuChE (butyrylcholinesterase) (P81908 whole entry): as the sequence (P81908 whole entry) above

[6] = Effective permeability of the compound by PAMPA; format: physicochemical; conditions: read-out: Peff
[7] = target: Acetylcholinesterase (Electrophorus electricus) (UniProt O42275); assay: Inhibition of electric eel AChE at 50 uM using acetylthiocholine as substrate incubated for 15 mins by Ellman's method relative to control
Sequence of Acetylcholinesterase (Electrophorus electricus) (O42275 24-633 limits assumed): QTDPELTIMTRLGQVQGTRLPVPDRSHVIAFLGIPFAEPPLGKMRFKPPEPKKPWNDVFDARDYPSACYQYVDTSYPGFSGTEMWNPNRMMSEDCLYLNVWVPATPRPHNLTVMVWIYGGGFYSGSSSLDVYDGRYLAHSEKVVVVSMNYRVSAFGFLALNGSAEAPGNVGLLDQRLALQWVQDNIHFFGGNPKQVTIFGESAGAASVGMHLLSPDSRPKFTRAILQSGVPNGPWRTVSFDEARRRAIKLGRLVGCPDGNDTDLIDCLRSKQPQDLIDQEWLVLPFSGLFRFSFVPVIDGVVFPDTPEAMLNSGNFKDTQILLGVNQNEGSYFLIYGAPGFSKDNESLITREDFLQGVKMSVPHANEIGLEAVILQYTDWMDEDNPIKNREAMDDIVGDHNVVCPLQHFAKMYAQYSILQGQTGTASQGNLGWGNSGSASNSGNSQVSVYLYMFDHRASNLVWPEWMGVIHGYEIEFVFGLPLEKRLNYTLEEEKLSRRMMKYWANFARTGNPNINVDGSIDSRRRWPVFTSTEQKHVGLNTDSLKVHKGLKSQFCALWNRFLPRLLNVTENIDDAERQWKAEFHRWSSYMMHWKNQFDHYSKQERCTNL

[8] = Metal chelating activity assessed as compound-Cu2+ complex formation by measuring red shift at 37.5 uM after 30 mins by UV-Visible spectrophotometric method
PC-12 [9] = assay: Protection against H2O2-induced cell injury in rat PC12 cells assessed as cell viability preincubated for 2 hrs followed by H2O2 addition measured after 24 hrs by MTT assay; format: functional, cell-based
Summary of the method: (§1)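 PC12 cells were injured with 100 μM H2O2. Viability was measured by MTT reduction and compared with untreated control and with the H2O2-only group.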

[10] = Metal chelating activity assessed as compound-Fe2+ complex formation at 37.5 uM after 30 mins by UV-Visible spectrophotometric method
[11] = Metal chelating activity assessed as compound-Al3+ complex formation at 37.5 uM after 30 mins by UV-Visible spectrophotometric method
[12] = Metal chelating activity assessed as compound-Zn2+ complex formation at 37.5 uM after 30 mins by UV-Visible spectrophotometric method
PC-12 [13] = assay: Protection against H2O2-induced cell injury in rat PC12 cells assessed as cell viability at 1 uM preincubated for 2 hrs followed by H2O2 addition measured after 24 hrs by MTT assay (reference value: 46.5%); format: functional; conditions: read-out: Activity; summary of the method: as §1
PC-12 [14] = assay: Protection against H2O2-induced cell injury in rat PC12 cells assessed as cell viability at 10 uM preincubated for 2 hrs followed by H2O2 addition measured after 24 hrs by MTT assay (reference value: 46.5%); format: functional; conditions: read-out: Activity; summary of the method: as §1
[15] = Metal chelating activity assessed as mole fraction of compound required to show 1:1 stoichiometry for Cu2+-compound complex at 37.5 uM after 30 mins by UV-Visible spectrophotometric method
[16] = target: Acetylcholinesterase (Electrophorus electricus) (UniProt O42275); conditions: 0.5 to 2 uM

With `CC(=O)c1ccc(OCCCCCN2CCN(c3ncccn3)CC2)cc1O` the inhibition at 10 µM [1] was under 5%, the Ratio IC50 [2] was 2.6 and the IC50 (Cholinesterase) was 137 µM. The Activity [3] was 1 equiv, the IC50 [4] was 15.5 µM and the IC50 (Acetylcholinesterase) was 51.8 µM.

Work on `CC(=O)c1ccc(OCCCCCCN2CCN(c3ccccn3)CC2)cc1O` yielded an inhibition at 10 µM [1] of under 5%, an inhibition at 0.25 h, 50 µM [5] of under 5% and an Activity [3] of 1.1 equiv. For the same compound, the IC50 [4] was 20.7 µM and the IC50 (Acetylcholinesterase) was 25.8 µM.

In the case of `CC(=O)c1ccc(OCCCN2CCCC2)cc1O`, the inhibition at 10 µM [1] is reported as under 5%, the inhibition at 0.25 h, 50 µM [5] is reported as under 5% and the Activity [3] is reported as 1 equiv. For the same compound, the IC50 [4] was 0.62 µM and the IC50 (Acetylcholinesterase) was 41.3 µM.

`CC(=O)c1ccc(OCCCCCCN2CCCCC2)cc1O` showed an inhibition at 10 µM [1] of under 5%, a Ratio IC50 [2] of 15.8 and an IC50 (Cholinesterase) of 45.7 µM. For the same compound, the Activity [3] was 0.98 equiv, the IC50 [4] was 26.6 µM and the IC50 (Acetylcholinesterase) was 2.9 µM.

For `Cn1c(=O)c2[nH]cnc2n(C)c1=O.O` [THEOPHYLLINE], the Papp [6] was 0.1 to 0.12 ×10⁻⁶ cm/s.

`CC(=O)c1ccc(OCCCCCCN2CCN(Cc3ccccc3)CC2)cc1O` gave an inhibition at 10 µM [1] of under 5%, a Ratio IC50 [2] of 4.5 and an IC50 (Cholinesterase) of 75.4 µM. It also gave an Activity [3] of 1.3 equiv, an IC50 [4] of 30.8 µM and an IC50 (Acetylcholinesterase) of 16.8 µM.

For `CC(=O)c1ccc(OCCCCCN2CCN(c3ccccn3)CC2)cc1O`, the inhibition at 10 µM [1] was under 5%, the inhibition at 0.25 h, 50 µM [5] was under 5% and the Activity [3] was 0.99 equiv. It also gave an IC50 [4] of 16.7 µM and an IC50 (Acetylcholinesterase) of 21.9 µM.

For `CN1C(C(=O)Nc2ccccn2)=C(O)c2ccccc2S1(=O)=O` [PIROXICAM], the Papp [6] was 0.72 to 2.5 ×10⁻⁶ cm/s.

With `CCn1cc(C(=O)O)c(=O)c2cc(F)c(N3CCNCC3)cc21` [NORFLOXACIN] the Papp [6] was 0.1 to 0.42 ×10⁻⁶ cm/s.

For `CCn1cc(C(=O)O)c(=O)c2cc(F)c(N3CCNCC3)nc21` [ENOXACIN], the Papp [6] was 0.47 to 0.9 ×10⁻⁶ cm/s.

Work on `CC(=O)c1ccc(OCCCCCCN2CCCC2)cc1O` yielded an inhibition at 10 µM [1] of under 5%, a Ratio IC50 [2] of 11.9 and an IC50 (Cholinesterase) of 46.5 µM. For the same compound, the Activity [3] was 1 equiv, the IC50 [4] was 12.2 µM and the IC50 (Acetylcholinesterase) was 3.9 µM.

`CC(=O)c1ccc(OCCCN2CCN(c3ccccn3)CC2)cc1O` gave an inhibition at 10 µM [1] of under 5%, an inhibition at 0.25 h, 50 µM [5] of 8.8% and an Activity [3] of 0.98 equiv. The IC50 [4] was 11.7 µM and the IC50 (Acetylcholinesterase) was 15.2 µM.

Work on `CC(=O)c1ccc(OCCCCN2CCCCC2)cc1O` yielded an inhibition at 10 µM [1] of under 5%, an inhibition at 0.25 h, 50 µM [5] of 21.4% and an Activity [3] of 1 equiv. The IC50 [4] was 2.5 µM and the IC50 (Acetylcholinesterase) was 8.8 µM.

`CC(=O)c1ccc(O)cc1O` gave an inhibition at 0.25 h, 50 µM [5] of under 5%, an Activity [3] of 2.5 equiv and an inhibition [7] of under 5%.

For `CC(=O)c1ccc(OCCCCCN2CCCC2)cc1O`, the inhibition at 10 µM [1] was under 5%, the Ratio IC50 [2] was 5.9 and the IC50 (Cholinesterase) was 37.2 µM. It also gave an Activity [3] of 1 equiv, an IC50 [4] of 3.5 µM and an IC50 (Acetylcholinesterase) of 6.3 µM.

`C[C@]12CC[C@H]3[C@@H](CCC4=CC(=O)CC[C@@]43C)[C@@H]1CC[C@@H]2O` [TESTOSTERONE] gave a Papp [6] of 16.3 to 17 ×10⁻⁶ cm/s.

With `CC(=O)c1ccc(OCCCN2CCN(Cc3ccccc3)CC2)cc1O` the Activity [8] was “Active”, the Activity (PC-12 [9]) was “Dose-dependent effect” and the Activity [10] was “inactive”. The inhibition at 10 µM [1] was under 5%, the Activity [11] was “inactive” and the Activity [12] was “inactive”. It also gave a Ratio IC50 [2] of 32.7, a viability at 1 µM (PC-12 [13]) of 59.6% and an IC50 (Cholinesterase) of 31.4 µM. It also gave a viability at 10 µM (PC-12 [14]) of 73.3%, an Activity [15] of 0.99 molar ratio and a Papp [6] of 13.3 ×10⁻⁶ cm/s. The Activity [3] was 1.5 equiv, the inhibition [16] was “Active” and the IC50 [4] was 6.8 µM. It also gave an IC50 (Acetylcholinesterase) of 0.96 µM.

For `CC(=O)c1ccc(OCCCCN2CCN(Cc3ccccc3)CC2)cc1O`, the inhibition at 10 µM [1] was under 5%, the inhibition at 0.25 h, 50 µM [5] was 11.5% and the Activity [3] was 1.4 equiv. The IC50 [4] was 15.9 µM and the IC50 (Acetylcholinesterase) was 2.2 µM.

For `CC(=O)c1ccc(OCCCCCN2CCN(Cc3ccccc3)CC2)cc1O`, the inhibition at 10 µM [1] was under 5%, the Ratio IC50 [2] was 5.4 and the IC50 (Cholinesterase) was 46.1 µM. It also gave an Activity [3] of 1.3 equiv, an IC50 [4] of 26.8 µM and an IC50 (Acetylcholinesterase) of 8.5 µM.

With `CC(=O)c1ccc(OCCCCCN2CCCCC2)cc1O` the inhibition at 10 µM [1] was under 5%, the inhibition at 0.25 h, 50 µM [5] was 27.9% and the Activity [3] was 1.1 equiv. For the same compound, the IC50 [4] was 6.1 µM and the IC50 (Acetylcholinesterase) was 5.5 µM.

`CC(=O)c1ccc(OCCCCCCN2CCN(c3ncccn3)CC2)cc1O` gave an inhibition at 10 µM [1] of under 5%, an inhibition at 0.25 h, 50 µM [5] of under 5% and an Activity [3] of 0.98 equiv. The IC50 [4] was 34.6 µM and the IC50 (Acetylcholinesterase) was 57 µM.

Work on `Cn1c(=O)c2c(ncn2C)n(C)c1=O` [CAFFEINE] yielded a Papp [6] of 1.28 to 1.3 ×10⁻⁶ cm/s.

Compound `CC(=O)c1ccc(OCCCN2CCN(c3ncccn3)CC2)cc1O` has an inhibition at 10 µM [1] of under 5%, an inhibition at 0.25 h, 50 µM [5] of under 5% and an Activity [3] of 0.95 equiv. The IC50 [4] was 15.1 µM and the IC50 (Acetylcholinesterase) was 26.3 µM.

With `Clc1cccc(Cl)c1N=C1NCCN1` [CLONIDINE] the Papp [6] was 5.1 to 5.3 ×10⁻⁶ cm/s.

`CC(=O)c1ccc(OCCCCN2CCN(c3ncccn3)CC2)cc1O` showed an inhibition at 10 µM [1] of under 5%, an inhibition at 0.25 h, 50 µM [5] of under 5% and an Activity [3] of 0.98 equiv. For the same compound, the IC50 [4] was 15.2 µM and the IC50 (Acetylcholinesterase) was 27.5 µM.

`CC(=O)c1ccc(OCCCCN2CCN(c3ccccn3)CC2)cc1O` showed an inhibition at 10 µM [1] of under 5%, an inhibition at 0.25 h, 50 µM [5] of under 5% and an Activity [3] of 1.1 equiv. It also gave an IC50 [4] of 12 µM and an IC50 (Acetylcholinesterase) of 18.4 µM.

`CC(=O)c1ccc(OCCCN2CCCCC2)cc1O` gave an inhibition at 10 µM [1] of under 5%, an inhibition at 0.25 h, 50 µM [5] of under 5% and an Activity [3] of 1.1 equiv. The IC50 [4] was 2.8 µM and the IC50 (Acetylcholinesterase) was 29.2 µM.

`CC(=O)c1ccc(OCCCCN2CCCC2)cc1O` gave an inhibition at 10 µM [1] of under 5%, an inhibition at 0.25 h, 50 µM [5] of 18.4% and an Activity [3] of 1 equiv. For the same compound, the IC50 [4] was 1.8 µM and the IC50 (Acetylcholinesterase) was 16.7 µM.
